# Compounds with a hit are over-represented: about 1.7% of the library has one in this group of screens.
# EBNA-1 inhibitor: blocks EBNA-1 binding to DNA; EBNA-1 DNA binding, fluorescence polarization; inhibition, % at 14.8 µM; 300,000 tested, 0.34% active; in the data active = inhibition above about 28%
# PREPL inhibitor: human PREPL enzyme inhibition; recombinant PREPL, fluorescence polarization activity-based probe; inhibition, % at 5.96 µM; 320,000 tested, 0.68% active; AID 2751; in the data active = inhibition above about 43%
# Target sequence (Q4J6C6 whole entry, looked up): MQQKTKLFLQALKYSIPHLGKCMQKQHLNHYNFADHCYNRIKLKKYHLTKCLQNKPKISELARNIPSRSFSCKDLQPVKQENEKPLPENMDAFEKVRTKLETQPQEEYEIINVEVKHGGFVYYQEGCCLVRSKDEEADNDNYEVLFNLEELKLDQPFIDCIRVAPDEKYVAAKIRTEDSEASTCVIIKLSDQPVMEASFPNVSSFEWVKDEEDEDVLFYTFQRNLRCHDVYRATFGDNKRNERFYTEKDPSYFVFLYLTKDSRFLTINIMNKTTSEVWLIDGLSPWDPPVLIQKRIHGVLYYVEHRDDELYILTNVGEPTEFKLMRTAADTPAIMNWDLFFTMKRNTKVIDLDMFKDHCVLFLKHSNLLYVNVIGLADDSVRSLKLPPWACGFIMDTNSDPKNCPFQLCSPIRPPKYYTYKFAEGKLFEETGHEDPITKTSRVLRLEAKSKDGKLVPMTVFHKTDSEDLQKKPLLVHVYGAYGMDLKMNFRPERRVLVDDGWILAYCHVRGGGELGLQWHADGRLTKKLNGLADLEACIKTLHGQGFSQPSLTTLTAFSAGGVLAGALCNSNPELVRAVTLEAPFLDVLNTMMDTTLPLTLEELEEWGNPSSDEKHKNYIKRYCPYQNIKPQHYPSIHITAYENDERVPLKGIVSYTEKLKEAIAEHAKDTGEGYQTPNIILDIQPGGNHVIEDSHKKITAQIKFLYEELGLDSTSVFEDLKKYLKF
# UBC13 inh: blocks human UBC13 polyubiquitin chain formation; TR-FRET; inhibition, % at 20 µM; 330,000 tested, 0.47% active; P61088; in the data active = inhibition above about 45%, passing the limit was not always enough
# ZTA counter: ZTA (EBV) inhibition in EBNA-1 counter-screen. ZTA-DNA binding, fluorescence polarization. P03206. AID 2234. inhibition, % at 11 µM. 320,000 tested, 0.15% active; in the data active = inhibition above about 33%
# Apaf-1 inh: inhibitors of human Apaf-1 apoptosome. reconstituted apoptosome caspase-3 activity, DEVD-Rh110 fluorescence. inhibition, % at 20 µM. 330,000 tested, 0.71% active. AID 489030; active = inhibition of at least 40% at 20 µM
#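 System – cell-free apoptosome with Apaf-1, procaspase-3 and caspase-9 · Buffer or medium – pH 7.5 Hepes buffer with CHAPS, BSA, DTT · Also added – cytochrome c with DEVD-Rh110 · Times – 30 min compound preincubation, 50 min activation, room temperature · Technique – Rh110 fluorescence intensity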
# EBNA-1 inh conf: EBNA-1 (EBV) inhibition, confirmation; shares compounds with EBNA-1 inhibitor; Recombinant EBNA-1 DBD, Cy5-DNA fluorescence polarization; inhibition, % at 14.8 µM; 830 tested, 35% active; AID 2292;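 active = mean inhibition across replicates above a set limit taken from the earlier primary screen, cut at about 28% in these data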
# ZTA DNA inh trip: blocks Epstein-Barr virus ZTA in triplicate, EBNA-1 counter-screen; shares compounds with EBNA-1 inhibitor; Zta-ZRE DNA binding, Cy5 fluorescence polarization; inhibition, % at 11.1 µM; 830 tested, under 10 active; AID 2328;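 active = mean inhibition over triplicates above a set limit taken from the primary EBNA-1 screen, cut at about 37% in these data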;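 note: purified full length Zta protein with Cy5 labeled ZRE DNA probe; inhibitors lower polarization by freeing the labeled DNA probe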
# A number is an active result; 0 = inactive; - = not tested or not shown.
SMILES,EBNA-1 inhibitor,PREPL inhibitor,UBC13 inh,ZTA counter,Apaf-1 inh,EBNA-1 inh conf,ZTA DNA inh trip
S=c1nc[nH]c2c1[nH]c1ccc(Cl)cc12,43,0,0,0,0,0,0
Cc1ccc(S(=O)(=O)N2CCC(C(=O)OCC(=O)N3CCc4ccccc43)CC2)cc1,33,0,0,0,0,0,0
Cc1cc(C)nc(OC(C(=O)O)C(OCCc2ccccc2)(c2ccccc2)c2ccccc2)n1 (stereo not given),28,0,0,0,0,0,0
O=C(Nc1cccc(S(=O)(=O)NCc2ccco2)c1)c1cc(-c2ccccc2)nc2ccccc12,0,0,0,0,0,-,-
Cc1ccc(-c2nn3c(C)nnc3s2)cc1NC(=O)c1ccc(-c2ccc(Cl)cc2Cl)o1,37,0,0,0,0,0,0
CCOc1ccccc1N(CC(=O)Nc1ccc(OC)cc1)S(=O)(=O)c1ccccc1,28,0,0,0,0,0,0
CCC(=O)Nc1cc(-c2cc3ccccc3oc2=O)ccc1OC,0,0,0,0,0,-,-
O=C(/C(=N/N=C/c1ccc(O)c(O)c1O)c1ccccc1)c1ccccc1,39,0,0,0,0,0,0
COc1ccc2nc3sc(C(=O)NCc4cccs4)c(N)c3cc2c1,31,0,0,0,0,0,0
CCc1ccc(C(=O)Nc2nc3ccccc3[nH]2)cc1,0,0,0,0,0,-,-
CN(c1ccc(OCC(=O)Nc2cc(Cl)ccc2C(=O)O)cc1)S(=O)(=O)c1ccc(F)cc1,-,0,0,-,0,-,-
O=C(CCN1C(=O)c2cccc3cccc(c23)C1=O)NC1CCS(=O)(=O)C1 (stereo not given),0,0,0,0,0,-,-
CCN1CCn2c3c(c4cc(Cl)ccc42)CCCC31 (stereo not given),0,0,0,0,0,-,-
O=C(Cn1nnc(-c2ccc(CN3CCOCC3)cc2)n1)Nc1nc(-c2ccccc2)cs1,48,0,0,0,0,0,0
CCCCC(CC)CNC(=O)/C=C/c1ccc(F)cc1 (stereo not given),0,0,0,0,0,-,-
COc1ccc2nc(NC(=O)CCNC(=O)c3ccccc3Cl)sc2c1,0,0,0,0,0,-,-
COCCN(Cc1cc2cc(C)cc(C)c2nc1Cl)C(=O)Nc1ccccc1,56,0,0,0,0,0,0
CC(=O)c1cccc(NC(=S)N2CCN(CCN3C(=O)c4cccc5cccc(c45)C3=O)CC2)c1,34,0,0,0,0,0,0
Nc1nc(Cl)c(C=O)c(N2CCCCC2)n1,0,0,0,0,0,-,-
Cc1cccc(Oc2nc(-c3cccc([N+](=O)[O-])c3)nc3ccccc23)c1C,0,0,0,0,0,-,-
CCc1ccccc1N(C)S(=O)(=O)c1ccc2[nH]cc(C(=O)N3CCc4ccccc43)c(=O)c2c1,28,0,0,0,0,0,0
CCNC(=O)COn1c(SCC(=O)NCC)nc2ccccc2c1=O,0,0,0,0,0,-,-
O=C(N/C(=C\c1ccc(Br)cc1)c1nc2ccccc2[nH]1)c1ccco1,49,0,0,0,0,33,0
COc1ccc(-c2cc(C(=O)Nc3c(C)nn(Cc4ccccc4Cl)c3C)no2)cc1,49,0,0,0,0,41,0
O=C(Nc1ccccc1N1CCCCC1)c1ccc(-c2ccc(Cl)cc2)o1,0,0,0,0,0,-,-
SMILES,EBNA-1 inhibitor,PREPL inhibitor,UBC13 inh,ZTA counter,Apaf-1 inh,EBNA-1 inh conf,ZTA DNA inh trip
COc1c(-c2ccc(O)cc2)oc2cc(O)cc(O)c2c1=O,0,0,0,0,0,-,-
CCOC(=O)c1sc2nc(C3CC3)cc(-c3ccc(F)cc3)c2c1N,0,0,0,0,0,-,-
O=C(c1ccc(-c2cccc(C(F)(F)F)c2)o1)N1CCN(c2ccccc2O)CC1,0,0,0,0,0,-,-
COc1ccc(/C=C2/Sc3ccc(C(=O)NCCCN4CCOCC4)cc3NC2=O)cc1OC,0,0,0,0,0,-,-
COc1cccc(N=Nc2c(N)[nH]n3c(=O)cc(-c4ccccc4)nc23)c1,0,0,0,0,0,-,-
CCCCn1c(=O)[nH]c(=O)c2c1nc(-c1ccc(OCC)cc1)n2CC,0,0,0,0,0,-,-
CO/C([O-])=N/c1c[n+](-c2ccc(Cl)cc2)no1,39,0,0,0,0,0,0
C#CCOCCOCCOCCNc1nc(N2CCN(C(=O)[C@H](CCCCN)n3cc(C(N)[C@H](C)CC)nn3)CC2)nc(N2CCN(C(=O)[C@H](CCC(=O)O)n3cc(C(N)[C@H](C)CC)nn3)CC2)n1 (stereo not given in full),0,0,0,0,0,-,-
COC(=O)c1ccccc1S(=O)(=O)NCc1nc2nc(C)cc(C)n2n1,0,0,0,0,0,-,-
O=S(=O)(N/N=C\c1ccccc1O)c1ccc(Cl)cc1,-,-,0,-,0,-,-
Cc1ccccc1NC(=O)Cn1c(=O)n(Cc2ccccc2)c(=O)c2c(C)c(C)sc21,37,0,0,0,0,0,0
COc1ccc(N2CCN(C3CCN(S(=O)(=O)c4ccc(F)cc4)CC3)CC2)cc1,0,0,0,0,0,-,-
CC(C)Cn1c(N)c(C(=O)COC(=O)c2ccc3c(c2)OCCO3)c(=O)n(C)c1=O,29,0,0,0,0,32,0
C[N+]1(C)CCC(=C2c3ccccc3CC(=O)c3sccc32)CC1,0,0,0,0,57,-,-
CC[C@H](C)[C@@H](C(=O)NCCCCCCCCCCC(=O)N1CCN(C(=O)OC(C)(C)C)CC1)n1cc(CCCCCNC(=O)OC(C)(C)C)nn1,0,0,0,0,0,-,-
Cc1cc(CSc2ccccc2)ccc1NC(=O)c1cccc([N+](=O)[O-])c1,28,0,0,0,0,0,0
CC(=O)Nc1ccc(NC(=O)C(C)OC(=O)c2oc3ccccc3c2C)cc1 (stereo not given),80,0,0,0,0,118,0
COc1ccc2oc(C(=O)OCC(=O)Nc3cc(S(=O)(=O)N4CCOCC4)ccc3C)c(C)c2c1,62,0,0,0,0,107,0
CCOP(=O)(c1ccccc1)C(O)c1ccc(F)cc1 (stereo not given),103,0,0,0,0,0,0
Cc1ccc(CN2CCSc3ccc(C(=O)NCc4ccco4)cc32)cc1,0,0,0,0,0,-,-
COc1ccc(F)cc1S(=O)(=O)NC(Cc1ccccc1)C(N)=O (stereo not given),0,0,0,0,0,-,-
COc1ccc(Cl)cc1Nc1nc(NCCO)nc(N2CCCC2)n1,0,0,0,0,0,-,-
COc1cc(NC(=O)c2ccc(Br)cc2)c(OC)cc1NC(=O)c1ccccc1,57,0,0,0,0,64,0
O=c1c2ccccc2sc2ccc(C#CC3(O)CCCCC3)cc12,0,0,0,0,0,-,-
COc1ccc(CCNC(=S)N2CCN(S(=O)(=O)c3ccccc3)CC2)cc1,0,0,0,0,0,-,-
CCN1CCN(S(=O)(=O)c2ccc(Cl)c(C(=O)N(CC)Cc3ccccc3)c2)CC1,-,-,0,-,0,-,-
Cc1ccc(S(=O)(=O)N2CCN(C(=S)NCCc3ccccc3)CC2)cc1,65,0,0,0,0,0,0

# Screening results as filed in PubChem BioAssay.
